Active and inactive are the calls of the source. The rule behind the calls is not given here.
Experiments:
[1] = Cytotoxicity against human LO2 cells by MTT assay; type: cell-based; conditions: L02
In short: (§1)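 Log-phase cells were diluted to 40,000–50,000 cells/mL in medium with 10% FBS, 2 mM glutamine and antibiotics (37 °C, 5% CO₂). They were seeded in 96-well plates and treated with a range of doses. MTT was added for 4 h, the formazan was dissolved in DMSO, and absorbance was read at 590 nm.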

A-375 = experiment: Cytotoxicity against human A375 cells by MTT assay; type: functional, cell-based; in short: as §1
K562 = experiment: Cytotoxicity against human K562 cells by MTT assay; type: functional, cell-based; in short: as §1
HepG2 [2] = experiment: Cytotoxicity against human HepG2 cells by MTT assay; type: functional, cell-based; in short: as §1
HepG2 [3] = experiment: Cell cycle arrest in human HepG2 cells assessed as accumulation at G2/M phase at 1 uM after 24 hrs by flow cytometry (reference value: 17.07 %); type: functional
HepG2 [4] = experiment: Cell cycle arrest in human HepG2 cells assessed as accumulation at G2/M phase at 0.2 uM after 24 hrs by flow cytometry (reference value: 17.07 %); type: functional
HepG2 [5] = experiment: Cell cycle arrest in human HepG2 cells assessed as accumulation at G2/M phase at after 24 hrs by flow cytometry; type: functional, cell-based
HepG2 [6] = experiment: Effect on microtubule network in human HepG2 cells assessed as abnormal mitotic spindles at 1 uM after 24 hrs by propidium iodide-FITC-based staining method; type: cell-based
In short: (§2)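 HepG2 cells were treated with 1.0 μM for 24 h. They were washed in PBS, fixed in cold 4% PFA for 10 min and blocked for 1 h in 5% goat serum/0.3% Triton/PBS. Staining used monoclonal anti-α-tubulin overnight at 4 °C, then Alexa Fluor 488 anti-mouse IgG for 30 min at room temperature, with propidium iodide for DNA. Cells were imaged by fluorescence or confocal microscopy.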

HepG2 [7] = experiment: Effect on microtubule network in human HepG2 cells assessed as multiple tubulin bundles without chromosomes aligned at the metaphase plate with more dispersion of the chromosomes at 1 uM after 24 hrs by propidium iodide-FITC-based staining method; type: cell-based; in short: as §2
[8] = Ratio of taxol IC50 to compound IC50 for mouse C26 cells by MTT assay; type: functional
A2780 = experiment: Cytotoxicity against taxol-resistant human A2780 cells by MTT assay; type: functional, cell-based
[9] = Cytotoxicity against human MCF7/ADR cells by MTT assay; type: functional, cell-based; conditions: NCI/ADR-RES
HCT-8 = experiment: Cytotoxicity against taxol-resistant human HCT8 cells by MTT assay; type: functional, cell-based
DU-145 = experiment: Cytotoxicity against human DU145 cells by MTT assay; type: functional, cell-based
[10] = Cytotoxicity against human A2780S cells by MTT assay; type: functional, cell-based; conditions: A2780
PC-3 = experiment: Cytotoxicity against human PC3 cells by MTT assay; type: functional, cell-based
[11] = Cytotoxicity against human ES2 cells by MTT assay; type: functional, cell-based; conditions: ES-2
SK-OV-3 = experiment: Cytotoxicity against human SKOV3 cells by MTT assay; type: functional, cell-based
SK-HEP1 = experiment: Cytotoxicity against human SKHEP1 cells by MTT assay; type: functional, cell-based
MCF7 = experiment: Cytotoxicity against human MCF7 cells by MTT assay; type: functional, cell-based
Bel-7402 = experiment: Cytotoxicity against human Bel7402 cells by MTT assay; type: functional, cell-based
[12] = Cytotoxicity against human SPC-A1 cells by MTT assay; type: functional, cell-based; conditions: SPCA1
[13] = Cytotoxicity against human H460 cells by MTT assay; type: functional, cell-based; conditions: NCI-H460
NCI-H358 = experiment: Cytotoxicity against human NCI-H358 cells by MTT assay; type: functional, cell-based
HT-29 = experiment: Cytotoxicity against human HT-29 cells by MTT assay; type: functional, cell-based
[14] = Cytotoxicity against mouse C26 cells by MTT assay; type: functional, cell-based
HCT-15 = experiment: Cytotoxicity against human HCT15 cells by MTT assay; type: functional, cell-based
HepG2 [15] = experiment: Induction of microtubule polymerization in human HepG2 cells at 1 uM after 24 hrs by propidium iodide-FITC-based staining method
HepG2 [16] = experiment: Antitumor activity against human HepG2 cells xenografted in Balb/C mouse assessed as tumor growth inhibition rate at 5 mg/kg administered every 4 days for 3 weeks measured on day 20; type: functional; conditions: read-out: TGI
In short: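 HepG2 cells (5 × 10⁶/mouse) in HBSS implanted in the right flank of 5–6-week-old female Balb/C and athymic nude mice, six per group. Dosing began once tumors reached ~100 mm³: three weeks at 2.5, 5 or 10 mg/kg every two days, or Taxol 5 mg/kg every four days; controls got physiological saline. Tumor volume = π/6 × length × width². T/C (%) = treated/control tumor volume × 100. Inhibition = (1 − treated/control tumor weight) × 100.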

Tubulin (Sus scrofa) [17] = target: T1, Tubulin (Sus scrofa) (UniProt P02554+P02550); experiment: Stabilization of purified pig brain tubulin polymerization at 20 uM measured every 30 seconds by spectrophotometry
In short: (§3)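 It was pre-incubated 5 min with compound (5, 10, 20 μM), Taxol (5, 20 μM) or DMSO. GTP was added to 1 mM final to start assembly, followed as the rise in absorbance at 340 nm at 37 °C.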

Tubulin (Sus scrofa) [18] = target: T1, Tubulin (Sus scrofa); experiment: Stabilization of purified pig brain tubulin polymerization at 5 uM measured every 30 seconds by spectrophotometry; in short: as §3
HepG2 [19] = experiment: Antitumor activity against human HepG2 cells xenografted in Balb/C mouse assessed as tumor volume T/C ratio at 5 mg/kg administered every 4 days for 3 weeks measured on day 20 relative to control

T1 sequence (P02550 whole entry, looked up): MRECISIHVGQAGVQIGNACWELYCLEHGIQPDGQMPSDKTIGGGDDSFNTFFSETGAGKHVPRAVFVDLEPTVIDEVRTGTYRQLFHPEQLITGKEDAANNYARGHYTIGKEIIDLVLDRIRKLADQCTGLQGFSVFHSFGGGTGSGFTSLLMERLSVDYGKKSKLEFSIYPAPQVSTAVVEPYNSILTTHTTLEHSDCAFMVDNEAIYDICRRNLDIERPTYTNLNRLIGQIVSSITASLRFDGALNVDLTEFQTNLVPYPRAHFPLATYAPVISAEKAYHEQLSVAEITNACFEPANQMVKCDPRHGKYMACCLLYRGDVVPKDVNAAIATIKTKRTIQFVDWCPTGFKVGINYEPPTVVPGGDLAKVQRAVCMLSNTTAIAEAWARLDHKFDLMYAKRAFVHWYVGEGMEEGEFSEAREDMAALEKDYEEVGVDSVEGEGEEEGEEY
T1 sequence (P02554 whole entry, looked up): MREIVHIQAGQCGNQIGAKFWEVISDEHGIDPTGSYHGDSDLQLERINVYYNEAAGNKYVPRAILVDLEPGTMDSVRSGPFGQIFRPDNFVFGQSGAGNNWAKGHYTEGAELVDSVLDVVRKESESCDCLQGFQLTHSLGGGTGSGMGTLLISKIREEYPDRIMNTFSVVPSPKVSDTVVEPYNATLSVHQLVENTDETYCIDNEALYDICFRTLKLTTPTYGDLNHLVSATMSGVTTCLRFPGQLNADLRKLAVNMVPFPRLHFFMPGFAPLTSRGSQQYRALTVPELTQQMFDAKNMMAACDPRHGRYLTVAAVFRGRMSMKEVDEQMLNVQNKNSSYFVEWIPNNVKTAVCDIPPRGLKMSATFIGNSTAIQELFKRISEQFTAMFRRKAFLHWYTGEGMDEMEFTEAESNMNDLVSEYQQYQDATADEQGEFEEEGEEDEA

With `COc1ccc(/C=C/C(=O)c2ccc(OC)c3c2OC(C)(C)C=C3)cc1OCCO` the IC50 [1] was > 10 µM, the IC50 (A-375) was 9.6 µM and the IC50 (K562) was > 10 µM. For the same compound, the IC50 (HepG2 [2]) was > 10 µM.
With `C#CCOc1cc(/C=C/C(=O)c2ccc(OC)c3c2OC(C)(C)C=C3)ccc1OC` the IC50 [1] was > 10 µM, the IC50 (A-375) was > 10 µM and the IC50 (K562) was > 10 µM. The IC50 (HepG2 [2]) was > 10 µM.
With `CCCCC(=O)Oc1cc(/C=C/C(=O)c2ccc(OC)c3c2OC(C)(C)C=C3)ccc1OC` the Activity (HepG2 [3]) was 69.18%, the Activity (HepG2 [4]) was 53.47% and the Activity (HepG2 [5]) was “Dose-dependent effect”. The Activity (HepG2 [6]) was “Active”, the Activity (HepG2 [7]) was “Active” and the “Ratio IC50” value [8] was 3. For the same compound, the IC50 (A2780) was 5.92 µM, the IC50 [9] was 0.17 µM and the IC50 (HCT-8) was 2.3 µM. For the same compound, the IC50 (DU-145) was 0.21 µM, the IC50 [10] was 0.33 µM and the IC50 (PC-3) was 0.12 µM. The IC50 [11] was 0.1 µM, the IC50 (SK-OV-3) was 0.27 µM and the IC50 (SK-HEP1) was 0.6 µM. The IC50 (MCF7) was 0.25 µM, the IC50 (Bel-7402) was > 2 µM and the IC50 [12] was 18.1 µM. The IC50 [13] was 5.45 µM, the IC50 (NCI-H358) was 0.09 µM and the IC50 (HT-29) was 0.19 µM. For the same compound, the IC50 [14] was 0.3 µM, the IC50 (HCT-15) was 0.1 µM and the IC50 [1] was > 10 µM. The IC50 (A-375) was 0.22 µM, the IC50 (K562) was 0.24 µM and the IC50 (HepG2 [2]) was 0.1 µM. The Activity (HepG2 [15]) was “Active”.
In the case of `COc1cccc(C(=O)Oc2cc(/C=C/C(=O)c3ccc(OC)c4c3OC(C)(C)C=C4)ccc2OC)c1`, the IC50 [1] is reported as > 10 µM, the IC50 (A-375) is reported as 0.8 µM and the IC50 (K562) is reported as 0.79 µM. It also gave an IC50 (HepG2 [2]) of 0.87 µM.
For `COc1ccc(/C=C/C(=O)c2ccc(OC)c3c2OC(C)(C)C=C3)cc1` [MILLEPACHINE], the IC50 [1] was > 20 µM and the IC50 (A-375) was 3.58 µM.
For `COc1ccc(/C=C/C(=O)c2ccc(OC)c3c2OC(C)(C)C=C3)cc1OC(=O)CCCc1ccc(N(CCCl)CCCl)cc1`, the IC50 [1] was > 10 µM, the IC50 (A-375) was 9.2 µM and the IC50 (K562) was 0.47 µM. It also gave an IC50 (HepG2 [2]) of 0.7 µM.
In the case of `COc1ccc(/C=C/C(=O)c2ccc(OC)c3c2OC(C)(C)C=C3)cc1O`, the IC50 [1] is reported as > 10 µM, the IC50 (A-375) is reported as 0.8 µM and the IC50 (K562) is reported as 0.63 µM. The IC50 (HepG2 [2]) was 0.45 µM.
`CC(=O)O[C@H]1C(=O)[C@@]2(C)[C@H]([C@H](OC(=O)c3ccccc3)[C@]3(O)C[C@H](OC(=O)[C@H](O)[C@@H](NC(=O)c4ccccc4)c4ccccc4)C(C)=C1C3(C)C)[C@]1(OC(C)=O)CO[C@@H]1C[C@@H]2O` [PACLITAXEL] showed an inhibition in vivo at 5 mg/kg (HepG2 [16]) of 59.1%, an Activity (Tubulin (Sus scrofa) [17]) of 23.8% and an Activity (Tubulin (Sus scrofa) [18]) of 6.3%. It also gave an IC50 (A2780) of 8.25 µM, an IC50 [9] of 6.9 µM and an IC50 (HCT-8) of 13.3 µM. It also gave an IC50 (DU-145) of 0.03 µM, an IC50 (PC-3) of 0.14 µM and an IC50 [11] of 0.1 µM. It also gave an IC50 (SK-OV-3) of 0.1 µM, an IC50 (SK-HEP1) of 0.24 µM and an IC50 (MCF7) of 0.66 µM. The IC50 (Bel-7402) was > 2 µM, the IC50 [12] was 5.3 µM and the IC50 [13] was 24 µM. It also gave an IC50 (NCI-H358) of 0.01 µM, an IC50 (HT-29) of 0.45 µM and an IC50 [14] of 1.05 µM. It also gave an IC50 (HCT-15) of 0.12 µM and a T/C at 5 mg/kg (HepG2 [19]) of 32.4%.
In the case of `COc1ccc(/C=C/C(=O)c2ccc(OC)c3c2OC(C)(C)C=C3)cc1OS(=O)(=O)Cc1ccccc1`, the IC50 [1] is reported as > 10 µM, the IC50 (A-375) is reported as > 10 µM and the IC50 (K562) is reported as > 10 µM. The IC50 (HepG2 [2]) was > 10 µM.
`COc1ccc(/C=C/C(=O)c2ccc(OC)c3c2OC(C)(C)C=C3)cc1OCCN1CCCC1` gave an IC50 [1] of 9.5 µM, an IC50 (A-375) of 3.81 µM and an IC50 (K562) of 3.05 µM. The IC50 (HepG2 [2]) was > 10 µM.
With `C=CC(=O)Oc1cc(/C=C/C(=O)c2ccc(OC)c3c2OC(C)(C)C=C3)ccc1OC` the IC50 [1] was > 10 µM, the IC50 (A-375) was 0.39 µM and the IC50 (K562) was 0.3 µM. For the same compound, the IC50 (HepG2 [2]) was 0.16 µM.
In the case of `COc1ccc(/C=C/C(=O)c2ccc(OC)c3c2OC(C)(C)C=C3)cc1OCCCN(C)C`, the IC50 [1] is reported as 8.6 µM, the IC50 (A-375) is reported as 4.1 µM and the IC50 (K562) is reported as 2.92 µM. The IC50 (HepG2 [2]) was 5.55 µM.
For `C=CCOc1cc(/C=C/C(=O)c2ccc(OC)c3c2OC(C)(C)C=C3)ccc1OC`, the IC50 [1] was > 20 µM, the IC50 (A-375) was > 10 µM and the IC50 (K562) was > 10 µM. For the same compound, the IC50 (HepG2 [2]) was > 10 µM.
For `COc1ccc(/C=C/C(=O)c2ccc(OC)c3c2OC(C)(C)C=C3)cc1OS(C)(=O)=O`, the IC50 [1] was > 10 µM, the IC50 (A-375) was > 10 µM and the IC50 (K562) was 9.24 µM. For the same compound, the IC50 (HepG2 [2]) was 9.18 µM.

Reference: ChEMBL document CHEMBL2331170, “Synthesis and biological evaluation of novel pyranochalcone derivatives as a new class of microtubule stabilizing agents” (Eur J Med Chem, 2013)
